Source: ChEMBL document CHEMBL1153527, “Discovery of a novel series of quinolone and naphthyridine derivatives as potential topoisomerase I inhibitors by scaffold modification” (J Med Chem, 2009)
pIC50: −log10 of the molar value. Calls of active or inactive are those of the source. No cut-off for these calls is given here.

Key:
[1] = Cytotoxicity against estrogen receptor-negative human […] cells expressing p53 mutant after 48 hrs by SRB assay; assay type: functional, cell-based
Method in brief: (§1)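 Cell lines came from CCRC, Taiwan. Cells were seeded at about 5 × 10^3 per well and left overnight. They were then given serum-free medium containing 0-10 μM compound (0.08-10 μM serial dilutions) for 48 h at 37 °C. Cells were fixed with TCA (10% final), stained with SRB (0.4% final), and the dye was dissolved in 10 mM Tris with A515 read. IC50 was taken from a fitted log concentration-response curve.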

HT-29 [2] = experiment: Antitumor activity against human HT-29 cells xenografted in athymic BALB/c nude mouse at 150 mg/kg, ip for 10 days measured after 30 days relative to placebo control; assay type: functional; details: route intraperitoneal
Method in brief: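 Female athymic BALB/c nude mice (35-40 days old, 18-22 g). HT-29 tumours first grown from 1 × 10^7 cells injected s.c. in the axillary fossa, then excised and transplanted. Treatment started at 100-300 mm3. Groups of n=6 were dosed i.p. daily in 400 μL: saline for 10 days, 5 mg/kg for 2 days, or 75/150 mg/kg for 10 days. Caliper volume was V=1/2·a·b². Values are relative to start volume, compared with placebo by Student's t test, and mice were killed on day 30.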

SK-OV-3 [3] = experiment: Induction of apoptosis in human SKOV3 cells assessed as morphological changes at 5 ug/mL after 24 hrs by immunostaining; assay type: functional, cell-based
Method in brief: (§2)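 SKOV3 and HT-29 cells were treated with 0.25 or 5 μg/mL for 24 h. Cell morphology was assessed by microscopy after fixation in 4% formaldehyde and Hoechst 33342 staining (10 μg/mL), against an untreated control.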

[4] = system: DNA topoisomerase 2 (Bos taurus); experiment: Inhibition of topoisomerase 2 at 200 uM
HT-29 [5] = experiment: Induction of apoptosis in human HT-29 cells assessed as morphological changes at 0.25 ug/mL after 24 hrs by immunostaining; assay type: functional, cell-based; method in brief: as §2
SK-OV-3 [6] = experiment: Reduction in topoisomerase 1 expression in human SKOV3 cells by immunocytochemistry; assay type: functional, cell-based
Method in brief: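 HT-29 and SKOV-3 cells were grown on slides and treated with compound at several concentrations, with an untreated control. Cells were fixed and permeabilised, and endogenous peroxidase was quenched with 0.3% H2O2/methanol. After blocking with 10% goat serum, slides were stained with anti-Top I (1:100, 10 h), then biotinylated secondary and avidin-biotin-HRP, and developed with DAB.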

Mus musculus = experiment: Toxicity in athymic BALB/c nude mouse xenografted with human HT-29 cells assessed as morbidity at 150 mg/kg, ip for 10 days measured after 30 days; assay type: organism-based; design: dose 150 mg/kg, route intraperitoneal; details: in vivo, 720 h
Method in brief: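 Nude mouse HT-29 xenograft model as above: female athymic BALB/c, 18-22 g, n=6 per group. Dosing was i.p. daily in 400 μL for 10 consecutive days at 75 or 150 mg/kg, with saline controls. Body weight and tumour volume were recorded every 4 days, and the study ended on day 30. Weights were compared with controls by Student's t test.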

HT-29 [7] = experiment: Cell cycle distribution in human HT-29 cells assessed as accumulation at S phase upto 10 uM by flow cytometry; assay type: functional
Method in brief: (§3)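 HT-29 cells were exposed to vehicle or 1, 5 or 10 μM compound for 6, 12, 24 or 48 h. Floating and attached cells were collected, fixed in 70% ethanol and treated with 0.1% Triton X-100. They were stained with PI at 50 μg/mL plus RNaseA at 50 μg/mL for 30 min at room temperature in the dark. FL2 DNA content was read on 10000 cells by flow cytometry. The sub-G1 fraction was taken as apoptotic.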

[8] = target: T1, DNA topoisomerase 1 (Homo sapiens) (UniProt P11387); experiment: Induction of human recombinant topoisomerase 1-mediated cleavage of 32P-labeled linearized pRYG plasmid DNA at 25 uM after 30 mins by agarose gel electrophoresis
T1 sequence (whole entry): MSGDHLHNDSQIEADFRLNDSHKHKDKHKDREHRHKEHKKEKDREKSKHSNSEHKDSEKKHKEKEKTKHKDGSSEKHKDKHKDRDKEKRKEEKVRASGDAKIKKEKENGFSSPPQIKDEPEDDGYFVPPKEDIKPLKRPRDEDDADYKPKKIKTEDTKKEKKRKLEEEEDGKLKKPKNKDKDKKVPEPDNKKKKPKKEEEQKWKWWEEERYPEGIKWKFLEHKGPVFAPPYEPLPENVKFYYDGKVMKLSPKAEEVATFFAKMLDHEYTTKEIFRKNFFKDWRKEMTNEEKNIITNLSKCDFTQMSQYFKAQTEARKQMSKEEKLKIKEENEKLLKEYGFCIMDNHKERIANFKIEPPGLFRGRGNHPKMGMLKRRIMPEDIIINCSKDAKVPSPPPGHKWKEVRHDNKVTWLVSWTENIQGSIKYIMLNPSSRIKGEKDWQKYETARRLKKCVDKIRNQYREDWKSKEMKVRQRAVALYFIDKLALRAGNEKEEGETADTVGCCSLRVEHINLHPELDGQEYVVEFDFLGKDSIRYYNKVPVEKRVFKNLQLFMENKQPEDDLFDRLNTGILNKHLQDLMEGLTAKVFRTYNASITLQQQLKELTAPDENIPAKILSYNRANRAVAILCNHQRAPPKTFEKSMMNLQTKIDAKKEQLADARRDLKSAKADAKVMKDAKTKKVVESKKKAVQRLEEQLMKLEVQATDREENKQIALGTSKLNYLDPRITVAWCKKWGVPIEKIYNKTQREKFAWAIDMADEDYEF
Method in brief: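 Recombinant human Top I was incubated with HindIII-linearised pRYG plasmid, 3'-end-labelled with [α-32P]dCTP by Klenow fill-in (about 100000 cpm per reaction). Reactions were stopped with SDS and proteinase K at 45 °C, alkali-denatured, run on a 1% agarose gel and autoradiographed.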

HepG2 = experiment: Cytotoxicity against human HepG2 cells expressing wild type p53 after 48 hrs by SRB assay; assay type: functional, cell-based; details: HepG2, 48 h; method in brief: as §1
A2780 = experiment: Cytotoxicity against human A2780 cells after 48 hrs by MTT assay; assay type: functional, cell-based; details: A2780, 48 h
SK-OV-3 [9] = experiment: Induction of apoptosis in human SKOV3 cells assessed as apoptotic cells at 5 ug/mL after 24 hrs by annexin V/propidium iodide-based flow cytometry; assay type: functional
Method in brief: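 SKOV-3 or HT-29 cells (1-5 × 10^6 cells/mL) were incubated with 0, 5 or 10 μg/mL compound for 24 h. They were then washed and stained with EGFP-Annexin V/PI and analysed immediately by flow cytometry. Annexin V+/PI− cells were scored as apoptotic; PI-permeant cells were scored as necrotic.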

HT-29 [10] = experiment: Induction of apoptosis in human HT-29 cells assessed as decrease in accumulation at G0/G1 phase at 1 uM after 48 hrs by flow cytometry; assay type: functional, cell-based; method in brief: as §3
[11] = target: T1, DNA topoisomerase 1 (Homo sapiens); experiment: Inhibition of DNA topoisomerase 1-mediated supercoiled Escherichia coli pBR322 DNA relaxation upto 25 uM after 30 mins
KB = experiment: Cytotoxicity against human KB cells after 48 hrs by MTT assay; assay type: functional, cell-based

inhibition [4]: inactive | Activity [8]: Active | inhibition [11]: inactive
SMILES: CCn1cc(-c2nc3ccc([N+](=O)[O-])cc3o2)c(=O)c2cc(F)c(N3CCNC(C)C3)c(F)c21 (configuration not stated)
GI50 [1]: 700 nM | pIC50 [1]: 5.51 | Activity (HT-29 [2]): 65% | Activity (SK-OV-3 [3]): Active | Activity (HT-29 [5]): Active | Activity (SK-OV-3 [6]): Dose-dependent effect | Activity (Mus musculus): Non-toxic | Activity (HT-29 [7]): 5% | GI50 (HepG2): 2800 nM | pIC50 (HepG2): 5.35 | pIC50 (A2780): 6.70 | Activity (SK-OV-3 [9]): 7.4% | Activity (HT-29 [10]): Active | pIC50 (KB): 6.22
